MIC50, Activity and IC50 data for 13 compounds are collected here from ChEMBL document CHEMBL1833880, “Biologically active arborinane-type triterpenoids and anthraquinones from Rubia yunnanensis” (J Nat Prod, 2011).

In assay [1] the test system is Staphylococcus aureus. Briefly: Antibacterial activity against Staphylococcus aureus CGMCC1.2465 after 24 hrs by turbidimetric method. The note with it: for MIC50: CGMCC1.2465, 24 h. It counts as functional. A digest of the protocol:
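Inoculum was adjusted by OD620 to McFarland 0.5 and diluted to 1 × 10^6 cfu/mL. It was exposed to serial dilutions up to 25 μg/mL in Mueller-Hinton broth at 37 °C for 24 h, and absorbance was read at 620 nm. MIC50 was taken from triplicate tests. Ampicillin was the reference.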

Assay [2] has as its system A549. The experiment in a line: Cytotoxicity against human A549 cells at >10 uM after 48 hrs by SRB assay. It counts as functional, cell-based. (In general: The SRB assay estimates cell density from bound dye.)
The test system of assay [3] is HeLa. Briefly: Cytotoxicity against human HeLa cells after 48 hrs by SRB assay. It counts as functional, cell-based. The essentials:
(§1)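 Cells plated 24 h, then exposed to serial dilutions up to 20 μg/mL for 48 h at 37 °C in 5% CO2. They were fixed with cold 50% TCA for 1 h at 4 °C, stained with 0.4% SRB in 1% acetic acid for 15 min, and the bound dye was dissolved in 10 mM Tris base. Absorbance was read at 560 nm. IC50 was taken from triplicate tests.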

Assay [4] has as its system SMMC-7721. Briefly: Cytotoxicity against human SMMC7721 cells at >10 uM after 48 hrs by SRB assay. Type of assay: functional, cell-based.
In assay [5] the test system is SMMC-7721. The experiment in a line: Cytotoxicity against human SMMC7721 cells after 48 hrs by SRB assay. Type of assay: functional, cell-based. Conditions: SMMC-7721, 48 h. A digest of the protocol: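 Cells seeded 24 h, then exposed to serial dilutions (top concentration 20 μg/mL) for 48 h at 37 °C, 5% CO2. Fixed with ice-cold 50% TCA at 4 °C for 1 h, stained 15 min with 0.4% SRB in 1% acetic acid, dye solubilized in 10 mM Tris base, absorbance at 560 nm. Triplicate; IC50 reported. Paclitaxel and camptothecin as positive controls.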

The subject of assay [6] is Candida albicans. The experiment in a line: microbe, parasite or virus in culture. It counts as functional. Conditions: CGMCC 2.2086, 24 h.
Assay [7] concerns HeLa. Briefly: Cytotoxicity against human HeLa cells at >10 uM after 48 hrs by SRB assay. Type of assay: functional, cell-based.
Assay [8] has as its system A549. The experiment in a line: Cytotoxicity against human A549 cells after 48 hrs by SRB assay. Type of assay: functional, cell-based. The note with it: A549, 48 h. A digest of the protocol:
as §1

Each structure is given as a SMILES string. In brackets after ≈: the same amount, converted by molar mass. Activity calls are given as the source filed them. The calls are words filed in the database; no cut-off is given here. Where only a bound is given, the exact number is not on record here.

As to `Cc1c(O)cc2c(c1O)C(=O)c1ccc(O)cc1C2=O`, the MIC50 in assay [1] was found to be 21.5 µM (≈ 5.81 µg/mL).
The IC50 is the concentration at which inhibition is half-maximal. For the compound `CC(=O)O[C@@H]1C[C@@H](C(C)C)[C@]2(CO)CC[C@@]3(C)[C@H]4C(=CC[C@]3(C)[C@@H]12)[C@@]1(C)C=CC(=O)C(C)(C)[C@@H]1C[C@@H]4O`, the result in assay [2] and in assay [4] was inactive. The same compound came in with a half-inhibitory concentration (IC50) in assay [3] of 7.9 µM.
Regarding `CC[C@@]1(O)C(=O)OCc2c1cc1n(c2=O)Cc2cc3ccccc3nc2-1` [CAMPTOTHECIN], the IC50 in assay [5] came out at 0.003 µM.
In turn, `Clc1ccc(COC(Cn2ccnc2)c2ccc(Cl)cc2Cl)c(Cl)c1` (stereo not drawn) [MICONAZOLE NITRATE] showed an MIC50 in assay [6] of 0.9 µM.
Regarding `CC(=O)OC[C@@]12CC[C@@]3(C)[C@H]4C(=CC[C@]3(C)[C@H]1[C@H](O)C[C@H]2C(C)C)[C@@]1(C)CC[C@H](O[C@@H]2O[C@H](CO[C@@H]3O[C@H](CO)[C@@H](O)[C@H](O)[C@H]3O)[C@@H](O)[C@H](O)[C@H]2O)C(C)(C)[C@@H]1C[C@@H]4O`, the outcome in assay [2] and in assay [4] was inactive. Also, in assay [3], the IC50 turned out to be 2.2 µM.
Regarding `COC1=CC(=O)c2ccccc2C1=O` [2-Methoxy-1,4-naphthoquinone], the outcome in assay [2], in assay [7] and in assay [1] was inactive. The compound further returned an IC50 in assay [5] of 4.3 µM. This compound displayed an MIC50 in assay [6] of 16 µM (≈ 3.01 µg/mL).
Consider `CC(C)[C@@H]1C[C@@H](O)[C@H]2[C@@]1(C)CC[C@@]1(C)C3=CC[C@H]4C(C)(C)[C@@H](O)CC[C@]4(C)C3=CC[C@]21C` [RUBIYUNNANOL A], for which the IC50 was 9.8 µM in assay [8] and greater than 10 µM in assay [7]. The result in assay [4] was inactive.
Take `O=C1c2ccccc2C(=O)c2cc(CO)c(O)cc21`: the outcome in assay [2] and in assay [4] was inactive. Also, the IC50 in assay [3] stood at 3 µM.
Regarding `CC1(C)S[C@@H]2[C@H](NC(=O)[C@H](N)c3ccccc3)C(=O)N2[C@H]1C(=O)O` [AMPICILLIN], the MIC50 in assay [1] turned out to be 0.1 µM (≈ 0.0349 µg/mL).
On to `CC(=O)O[C@H]1C(=O)[C@@]2(C)[C@H]([C@H](OC(=O)c3ccccc3)[C@]3(O)C[C@H](OC(=O)[C@H](O)[C@@H](NC(=O)c4ccccc4)c4ccccc4)C(C)=C1C3(C)C)[C@]1(OC(C)=O)CO[C@@H]1C[C@@H]2O` [PACLITAXEL], for which the IC50 in assay [3] was 0.6 µM.
`CC(=O)O[C@@H]1C[C@@H](C(C)C)[C@]2(CO)CC[C@@]3(C)[C@H]4C(=CC[C@]3(C)[C@@H]12)[C@@]1(C)CC[C@H](O)C(C)(C)[C@@H]1C[C@@H]4O` [RUBIARBONOL G]: the IC50 in assay [8] amounted to 7 µM; in assay [3], 2.2 µM. For the same compound, the result in assay [4] was inactive. Besides, the figures for the MIC50 in assay [1] and in assay [6] were greater than 25 µM and 10.8 µM (≈ 5.58 µg/mL), respectively.
As for `CC(=O)OC[C@H]1O[C@@H](Oc2cc3c(c(O)c2C)C(=O)c2ccc(O)cc2C3=O)[C@H](O[C@@H]2O[C@@H](C)[C@H](O)[C@@H](O)[C@H]2O)[C@@H](O)[C@@H]1O`, the result in assay [2] and in assay [4] was inactive. Besides, the IC50 in assay [3] was 4.2 µM.
Turning to `CC(C)[C@@H]1CC=C2[C@@]1(C)CC[C@@]1(C)[C@H]3C(=CC[C@]21C)[C@@]1(C)CC[C@H](O)C(C)(C)[C@@H]1C[C@@H]3O` [RUBIYUNNANOL B], the IC50 in assay [8] is 8.2 µM; in assay [3], 5.3 µM. Further, in assay [4], the outcome was inactive.
